Published values from different studies.
Lines come from different studies, so protocols differ. Values after ≈ are worked out from the molar mass of the structure shown.
Organism: Bacillus subtilis

Structure (SMILES) | assay | test system | setting | quantity | value
CC1(C)S[C@@H]2[C@H](NC(=O)[C@H](N)c3ccccc3)C(=O)N2[C@H]1C(=O)O | microbial growth, agar dilution | ATCC6633 | 26.93 µM | inhibition | 100%
Cc1c(NC(=O)CC2=NC(=O)CS2)c(=O)n(-c2ccccc2)n1C | microbial growth, well diffusion |  | 100000 µg/mL | inhibition zone | 26 mm
O=C(O)c1ccc(-n2cc(/C=N/Nc3ccc(Cl)cc3Cl)c(-c3cccc(F)c3)n2)cc1 | microbial growth | ATCC6623 |  | MIC | 1.56 µg/mL (≈ 3.32 µM)
N#CC(=Cc1ccc(Cl)cc1)C1=NC(=O)C(=Cc2cn(-c3ccccc3)nc2-c2ccccc2)S1 | microbial growth, well diffusion |  | 100000 µg/mL | inhibition zone | 22 mm
O=C1NC(=S)N/C1=C\c1c2ccccc2c(-c2ccc(N(c3ccccc3)c3ccccc3)cc2)c2ccccc12 | microbial killing, broth dilution | ATCC6633 |  | MBC | > 1000 µg/mL
Cc1ccc(-c2nn(-c3ccccc3)cc2C=C(C#N)C2=NC(=O)CS2)cc1 | microbial growth, well diffusion |  | 100000 µg/mL | inhibition zone | 21 mm
O=C(O)c1ccc(-n2cc(/C=N/Nc3ccc(C(F)(F)F)cc3)c(-c3cccc(F)c3)n2)cc1 | microbial growth | ATCC6623 |  | MIC | 12.5 µg/mL (≈ 26.7 µM)
O=C1NC(=S)N/C1=C\c1ccc(-c2ccc(N(c3ccccc3)c3ccccc3)cc2)cc1 | microbial killing, broth dilution | ATCC6633 |  | MBC | > 1000 µg/mL
CCOC(=O)c1c(N)csc1-c1cn(-c2ccccc2)nc1-c1ccccc1 | microbial growth, well diffusion |  | 100000 µg/mL | inhibition zone | 23 mm
O=C(O)CN1C(=O)/C(=C/c2ccc(-c3ccc(N(c4ccccc4)c4ccccc4)cc3)cc2)SC1=S | microbial killing, broth dilution | ATCC6633 |  | MBC | 1.95 µg/mL (≈ 3.73 µM)
O=C(O)c1cn(C2CC2)c2cc(N3CCNCC3)c(F)cc2c1=O | microbial growth | 6633 | 1000 µg/mL | inhibition zone | 29 mm
Cc1cc(N)c2ccccc2[n+]1CCCCCCCCCC[n+]1c(C)cc(N)c2ccccc21 | microbial growth, disc diffusion |  | 50 µg/disc | inhibition zone | 11 mm
O=C(O)CN1C(=O)/C(=C/c2ccc(-c3ccc(N(c4ccccc4)c4ccccc4)cc3)c3ccccc23)NC1=S | microbial killing, broth dilution | ATCC6633 |  | MBC | > 1000 µg/mL
